Results taken from ChEMBL document CHEMBL4477176, “Cyclopenta[b]benzofuran and Secodammarane Derivatives from the Stems of Aglaia stellatopilosa” (2016).
The source made the active and inactive calls. The calls are words filed in the database; no cut-off is given here.

What was measured:
[1] = test system: HT-29; assay: Cytotoxicity against human HT-29 cells assessed as growth inhibition by SRB assay; type: functional; conditions: read-out: ED50 (the source's name)
[2] = test system: MCF7; assay: Cytotoxicity against human MCF7 cells assessed as growth inhibition by SRB assay; type: functional
[3] = test system: NCI-H460; assay: Cytotoxicity against human NCI-H460 cells assessed as growth inhibition by SRB assay; type: functional
[4] = test system: Staphylococcus aureus; assay: Antibacterial activity against Staphylococcus aureus NBRC 12732 assessed as growth inhibition at 25 to 200 uM incubated for 24 hrs by microtiter plate based assay; type: functional
Procedure, shortened: (§1)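 Bacteria grown in Luria–Bertani broth; inoculum from fresh culture, serially diluted to 1 × 10^5 cells/mL. Samples dissolved in DMSO at 200 μM and serially 2-fold diluted down to 25 μM in 96-well plates. Incubated at 28 °C for 24 h. OD600 read before and after incubation. MIC taken as the lowest concentration giving ≥90% growth reduction. Triplicates.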

[5] = test system: Micrococcus luteus; assay: Antibacterial activity against Micrococcus luteus NBRC 12708 assessed as growth inhibition at 25 to 200 uM incubated for 24 hrs by microtiter plate based assay; type: functional, organism-based; procedure, shortened: as §1
[6] = test system: Bacillus subtilis; assay: Antibacterial activity against Bacillus subtilis NBRC 3134 assessed as growth inhibition at 25 to 200 uM incubated for 24 hrs by microtiter plate based assay; type: functional; procedure, shortened: as §1
[7] = test system: Escherichia coli; assay: Antibacterial activity against Escherichia coli NBRC 3301 assessed as growth inhibition at 25 to 200 uM incubated for 24 hrs by microtiter plate based assay; type: functional, organism-based; procedure, shortened: as §1
[8] = test system: Pseudomonas aeruginosa; assay: Antibacterial activity against Pseudomonas aeruginosa NBRC 12689 assessed as growth inhibition at 25 to 200 uM incubated for 24 hrs by microtiter plate based assay; type: functional, organism-based; procedure, shortened: as §1
[9] = test system: Porphyromonas gingivalis; assay: Antibacterial activity against Porphyromonas gingivalis CCUG 25893 assessed as growth inhibition at 25 to 200 uM incubated for 24 hrs by microtiter plate based assay; type: functional; procedure, shortened: as §1
[10] = test system: Saccharomyces cerevisiae; assay: Antimicrobial activity against Saccharomyces cerevisiae ATCC 9763 assessed as growth inhibition at 25 to 200 uM incubated for 24 hrs by microtiter plate based assay; type: functional, organism-based
Procedure, shortened: (§2)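 Yeasts grown in Sabouraud dextrose broth; inoculum 1 × 10^6 cells/mL. Samples dissolved in DMSO at 200 μM and 2-fold diluted down to 25 μM in 96-well plates. Incubated at 28 °C for 24 h. OD600 read before and after incubation. MIC taken as the lowest concentration giving ≥90% growth reduction. Three replicates.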

[11] = test system: Rhodotorula glutinis; assay: Antimicrobial activity against Rhodotorula glutinis NBRC 1125 assessed as growth inhibition at 25 to 200 uM incubated for 24 hrs by microtiter plate based assay; type: functional, organism-based; procedure, shortened: as §2
[12] = test system: Malassezia furfur; assay: Antimicrobial activity against Pityrosporum ovale CCUG 24229 assessed as growth inhibition at 25 to 200 uM incubated for 24 hrs by microtiter plate based assay; type: functional; procedure, shortened: as §2
[13] = test system: Aspergillus niger; assay: Antifungal activity against Aspergillus niger NBRC 4066 assessed as growth inhibition at 25 to 200 uM incubated for 48 hrs by microtiter plate based assay; type: functional
Procedure, shortened: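 Aspergillus niger grown in Sabouraud dextrose broth; inoculum 1 × 10^6 cells/mL. Samples dissolved in DMSO at 200 μM and 2-fold diluted down to 25 μM in 96-well plates. Incubated at 28 °C for 48 h. OD600 read before and after incubation. MIC taken as the lowest concentration giving ≥90% inhibition. Three replicates.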

[14] = test system: Bacillus subtilis; assay: Antibacterial activity against Bacillus subtilis NBRC 3134 assessed as growth inhibition at 20 uM incubated for 24 hrs by microtiter plate based assay; type: functional; conditions: NBRC 3134, 24 h, read-out: GI
[15] = test system: Staphylococcus aureus; assay: Antibacterial activity against Staphylococcus aureus NBRC 12732 assessed as growth inhibition at 80 uM incubated for 24 hrs by microtiter plate based assay; type: functional; conditions: NBRC 12732, 24 h, read-out: GI

Row | Compound | EC50 [1] | GI50 [2] | GI50 [3] | growth inhibition (GI) [4] | growth inhibition (GI) [5] | growth inhibition (GI) [6] | growth inhibition (GI) [7] | growth inhibition (GI) [8] | growth inhibition (GI) [9] | growth inhibition (GI) [10] | growth inhibition (GI) [11] | growth inhibition (GI) [12] | growth inhibition (GI) [13] | inhibition of growth at 20 µM [14] | inhibition of growth at 80 µM [15]
1 | COC(=O)C(C)(C)[C@@H]1CC[C@]2(C)[C@H](CC[C@@H]3[C@@H]([C@](C)(O)CC[C@@H](O)C(C)(C)O)CC[C@]32C)[C@@]1(C)CC=O | > 10 µM | > 10 µM | > 10 µM | 60 - 89% | inactive | inactive | inactive | inactive | inactive | inactive | inactive | inactive | inactive | – | –
2 | COC(=O)C(C)(C)[C@@H]1CC[C@]2(C)[C@H](CC[C@@H]3[C@@H]([C@](C)(O)CC[C@@H](O)C(C)(C)O)CC[C@]32C)[C@@]1(C)CC(=O)O | > 10 µM | > 10 µM | > 10 µM | inactive | inactive | inactive | inactive | inactive | inactive | inactive | inactive | inactive | inactive | – | –
3 | C=C(C)[C@@H]1CC[C@]2(C)[C@H](CC[C@@H]3[C@@H]([C@](C)(O)CC[C@@H](O)C(C)(C)O)CC[C@]32C)[C@@]1(C)CCC(=O)OC | > 10 µM | > 10 µM | > 10 µM | >=90% | inactive | >=90% | inactive | inactive | 60 - 89% | inactive | inactive | inactive | 60 - 89% | ≥ 90% | ≥ 90%
4 | COC(=O)C(C)(C)[C@@H]1CC[C@]2(C)[C@H](CC[C@@H]3[C@@H]([C@]4(C)CC[C@H](C(C)(C)O)O4)CC[C@]32C)[C@@]1(C)/C=C/NC=O | > 10 µM | > 10 µM | > 10 µM | inactive | inactive | inactive | inactive | inactive | inactive | inactive | inactive | inactive | inactive | – | –
5 | COC(=O)C(C)(C)[C@@H]1CC[C@]2(C)[C@H](CC[C@@H]3[C@@H]([C@](C)(O)CC[C@@H](O)C(C)(C)O)CC[C@]32C)[C@@]1(C)/C=C/NC=O | > 10 µM | > 10 µM | > 10 µM | inactive | inactive | inactive | inactive | inactive | 60 - 89% | inactive | inactive | 60 - 89% | inactive | – | –
